Source: ChEMBL document CHEMBL1122464 (J Med Chem, 1983)
Calls of active or inactive are those of the source. The calls are words filed in the database; no cut-off is given here.

Experiments:
Nucleic Acid = assay: Binding constant to poly (dA-dT) was determined in calf thymus DNA by a fluorometric method; format: functional
[1] = Half life of the drug was determined in the presence of 2-mercaptoethanol; format: ADME; settings: solution containing 2-mercaptoethanol
L1210 = assay: Reduce in the cell count when drug added to the murine L1210 leukemia cell cultures for 70 h; format: functional; settings: Mus musculus, L1210, 70 h; read-out: ID50 (the source's name)
[2] = Chromatographic measure of drug lipophilicity; format: physicochemical
[3] = Acid dissociation constant was determined; format: ADME
Procedure, shortened: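 Acridine pKa measured spectrophotometrically in 20% aqueous DMF. Values in parentheses were not measured directly: they were obtained by subtracting 0.25 pKa unit from values determined for the corresponding de-1'-NHSO2CH3 derivatives.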

P388 [4] = assay: Percent increase in the life span of treated mice over a group of control mice injected with p388 tumor alone when administered intraperitoneally (>500) as a solution in 0.1 mL of 30%,v/v, ethanol/water; Inactive; format: functional; settings: Mus musculus
P388 [5] = assay: Percent increase in the life span of treated mice over a group of control mice injected with p388 tumor alone when administered intraperitoneally (9) as a solution in 0.1 mL of 30%,v/v, ethanol/water; format: functional, Mus musculus
P388 [6] = assay: Optimal dose administered intraperitoneally in; format: functional, Mus musculus

Row | Structure (SMILES) | K (Nucleic Acid) [M⁻¹] | half-life [1] [min] | IC50 (L1210) [nM] | Rm [2] | pKa [3] | ILS (P388 [4]) | ILS (P388 [5]) [%] | OD (P388 [6]) [mg/kg/day]
1 | Cc1cc(NS(C)(=O)=O)ccc1Nc1c2ccccc2nc2ccccc12 | 380000 | 54 | 100 | 0.15 | – | – | – | –
2 | COc1cc(NS(C)(=O)=O)cc(OC)c1Nc1c2ccccc2nc2ccccc12 | – | > 70 | 4900 | 0.36 | 7.63 | inactive | – | –
3 | COc1cc(NS(C)(=O)=O)ccc1Nc1c2ccccc2nc2ccccc12 [AMSACRINE] | 290000 | 1.8 | – | 0.18 | – | – | 111 | –
4 | CS(=O)(=O)Nc1ccc(Nc2c3ccccc3nc3ccccc23)cc1 | – | 0.92 | 35 | 0 | – | – | – | 66
5 | Cc1cc(NS(C)(=O)=O)cc(C)c1Nc1c2ccccc2nc2ccccc12 | – | > 70 | > 10000 | 0.41 | 7.6 | inactive | – | –
